ChEMBL document CHEMBL4043083, “Design and synthesis of bicyclic acetals as Beta Secretase (BACE1) inhibitors” (Bioorg Med Chem, 2017)

Legend:
Beta-secretase 1 [1] = biological target: T1, Beta-secretase 1 (Homo sapiens, UniProt P56817); assay: Inhibition of BACE1 (unknown origin) at 10 uM pre-incubated for 10 mins before addition of fluorescent substrate HiLyte FluorTM 488-Glu-Val-Asn-Leu-Asp-Ala-Glu-Phe-Lys and measured over 30 mins
Method in brief: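 BACE1 (1 µg/mL) preincubated with inhibitor at 10 µM, 10 min, 25 °C, then reaction started by adding the internally quenched substrate (QXL 520 quencher). Fluorescence (ex 490/em 520 nm) read over 30 min at 25 °C. Percent inhibition = (1−Vs/Vo)×100 from initial velocities with and without inhibitor.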

Beta-secretase 1 [2] = biological target: T1, Beta-secretase 1; assay: Inhibition of BACE1 (unknown origin) pre-incubated for 10 mins before addition of fluorescent substrate HiLyte FluorTM 488-Glu-Val-Asn-Leu-Asp-Ala-Glu-Phe-Lys and measured over 30 mins
Method in brief: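 Kit-based fluorometric BACE1 assay. Enzyme at 1 µg/mL, preincubated 10 min at 25 °C with inhibitor across 0.003–30 µM before substrate (QXL 520-quenched) addition. Initial velocities taken from ex 490/em 520 nm fluorescence over 30 min at 25 °C. IC50 from the dose-response, run in triplicate in three independent experiments, given as mean ± SD.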

T1 sequence (P56817 whole entry): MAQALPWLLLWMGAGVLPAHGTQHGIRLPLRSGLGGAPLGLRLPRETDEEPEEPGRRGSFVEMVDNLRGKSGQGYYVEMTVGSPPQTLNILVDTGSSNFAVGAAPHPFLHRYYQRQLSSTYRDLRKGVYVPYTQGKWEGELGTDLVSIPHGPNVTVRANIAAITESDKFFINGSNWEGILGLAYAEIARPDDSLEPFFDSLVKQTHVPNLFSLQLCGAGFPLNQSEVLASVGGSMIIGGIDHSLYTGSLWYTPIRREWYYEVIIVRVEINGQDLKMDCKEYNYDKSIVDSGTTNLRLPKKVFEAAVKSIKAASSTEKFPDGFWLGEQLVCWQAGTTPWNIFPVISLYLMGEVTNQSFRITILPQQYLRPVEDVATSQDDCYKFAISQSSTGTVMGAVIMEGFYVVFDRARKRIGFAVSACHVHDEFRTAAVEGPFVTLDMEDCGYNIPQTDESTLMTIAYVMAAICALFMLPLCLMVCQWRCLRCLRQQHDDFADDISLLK

| Structure (SMILES) | inhibition (Beta-secretase 1 [1]) | IC50 (Beta-secretase 1 [2]) |
| --- | --- | --- |
| C#CCNC(=O)[C@@H]1O[C@H]2CN(Cc3ccccc3)C[C@@H]1O2 | 0% |  |
| C#CCNC(=O)[C@@H]1O[C@@H]2O[C@H]1C(=O)N(Cc1ccccc1)[C@H]2Cc1ccccc1 | 29% |  |
| COC(=O)[C@H](c1ccccc1)N1C[C@@H]2O[C@@H](C(=O)N3CCCCC3)[C@@H](O2)C1=O | 0% |  |
| COC(=O)[C@H]1O[C@H]2O[C@@H]1C(=S)N(Cc1ccccc1)[C@@H]2Cc1ccccc1 | 9% |  |
| O=C([C@@H]1O[C@@]2(c3ccccc3)CN(Cc3ccccc3)C(=O)[C@@H]1O2)N1CCOCC1 | 0% |  |
| O=C([C@@H]1O[C@@H]2O[C@H]1C(=S)N(Cc1ccccc1)[C@H]2Cc1ccccc1)N1CCOCC1 | 0% |  |
| O=C([C@@H]1O[C@@H]2O[C@H]1C(=O)N(Cc1ccccc1)[C@H]2Cc1ccccc1)N1CCCCC1 | 15% |  |
| O=C([C@@H]1O[C@H]2CN(Cc3ccccc3)C(=O)[C@@H]1O2)N1CCCCC1 | 36% |  |
| CC(C)C[C@H](CO)NC(=O)[C@@H]1O[C@H]2CN(Cc3ccccc3)C(=O)[C@@H]1O2 | 0% |  |
| COC(=O)[C@H](CC(C)C)N1C[C@@H]2O[C@@H](C(=O)N3CCCCC3)[C@@H](O2)C1=O | 46% |  |
| CC(C)C[C@@H](CO)NC(=O)[C@H]1O[C@@H]2CN(Cc3ccccc3)C(=O)[C@H]1O2 | 0% |  |
| O=C([C@@H]1O[C@H]2CN(Cc3ccccc3)C(=S)[C@@H]1O2)N1CCOCC1 | 10% |  |
| CCOC(=O)N1CCN(C(=O)[C@H]2O[C@H]3O[C@@H]2C(=S)N(Cc2ccccc2)[C@@H]3Cc2ccccc2)CC1 | 5% |  |
| COC(=O)[C@@H]1O[C@@H]2O[C@H]1C(=S)N(Cc1ccccc1)[C@H]2Cc1ccccc1 | 61% | 2600 nM |
| O=C(NC1CCCCC1)[C@@H]1O[C@@]2(c3ccccc3)CN(C(c3ccccc3)c3ccccc3)C(=O)[C@@H]1O2 | 0% |  |

Results, then the compound that gave them:

| inhibition (Beta-secretase 1 [1]) | IC50 (Beta-secretase 1 [2]) | Structure (SMILES) |
| --- | --- | --- |
| 8% |  | CC(C)C[C@@H](CO)NC(=O)[C@@H]1O[C@H]2CN(Cc3ccccc3)C(=O)[C@@H]1O2 |
| 0% |  | CCOC(=O)N1CCN(C(=O)[C@@H]2O[C@H]3CN(Cc4ccccc4)C(=S)[C@@H]2O3)CC1 |
| 16% |  | COC(=O)[C@@H]1O[C@H]2CN(Cc3ccccc3)C(=S)[C@@H]1O2 |
| 32% |  | O=C([C@H]1O[C@H]2O[C@@H]1C(=S)N(Cc1ccccc1)[C@@H]2Cc1ccccc1)N1CCOCC1 |
| 16% |  | CCOC(=O)N1CCN(C(=O)[C@@H]2O[C@@H]3O[C@H]2C(=S)N(Cc2ccccc2)[C@H]3Cc2ccccc2)CC1 |
| 0% |  | CC(C)C[C@H](CO)NC(=O)[C@H]1O[C@@H]2CN(Cc3ccccc3)C(=O)[C@H]1O2 |
